From ChEMBL document CHEMBL2203205 (Eur J Med Chem, 2012)

Tests used:
Cytochrome P450 2D6 = Cytochrome P450 2D6 (Homo sapiens, UniProt P10635); experiment: Inhibition of human CYP2D6; assay type: ADME
[1] = biological target: T1, Alpha-1B adrenergic receptor (Homo sapiens, UniProt P35368); experiment: Inhibition of alpha1B adrenergic receptor
T1 sequence (P35368 whole entry): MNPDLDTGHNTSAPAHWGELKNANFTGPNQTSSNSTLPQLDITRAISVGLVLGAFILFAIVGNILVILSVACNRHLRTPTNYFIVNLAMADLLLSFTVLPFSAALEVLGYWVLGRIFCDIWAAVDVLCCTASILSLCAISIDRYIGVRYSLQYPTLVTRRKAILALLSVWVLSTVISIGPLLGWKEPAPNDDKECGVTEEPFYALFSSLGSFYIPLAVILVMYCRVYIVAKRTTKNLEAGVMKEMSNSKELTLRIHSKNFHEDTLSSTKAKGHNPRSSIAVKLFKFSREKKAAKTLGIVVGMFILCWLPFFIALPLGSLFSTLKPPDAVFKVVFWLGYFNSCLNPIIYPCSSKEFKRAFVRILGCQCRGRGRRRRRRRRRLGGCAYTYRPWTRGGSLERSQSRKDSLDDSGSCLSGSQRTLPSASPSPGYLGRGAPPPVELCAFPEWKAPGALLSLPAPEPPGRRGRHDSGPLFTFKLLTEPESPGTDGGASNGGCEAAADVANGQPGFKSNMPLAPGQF
Method in brief: (§1)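 Radioligand competition binding, run first as a single-concentration broad screen at […], then as concentration-response for follow-up targets, with the reference compound tested in parallel. Specific binding is total minus binding in excess unlabelled ligand, expressed as % of control specific binding. IC50 and Hill coefficient come from non-linear Hill-equation regression of competition curves built from mean replicate values.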

[2] = biological target: 5-hydroxytryptamine receptor 1B (Homo sapiens, UniProt P28222); experiment: Inhibition of 5HT1B receptor; method in brief: as §1
5-hydroxytryptamine receptor 1B, sequence (P28222 whole entry): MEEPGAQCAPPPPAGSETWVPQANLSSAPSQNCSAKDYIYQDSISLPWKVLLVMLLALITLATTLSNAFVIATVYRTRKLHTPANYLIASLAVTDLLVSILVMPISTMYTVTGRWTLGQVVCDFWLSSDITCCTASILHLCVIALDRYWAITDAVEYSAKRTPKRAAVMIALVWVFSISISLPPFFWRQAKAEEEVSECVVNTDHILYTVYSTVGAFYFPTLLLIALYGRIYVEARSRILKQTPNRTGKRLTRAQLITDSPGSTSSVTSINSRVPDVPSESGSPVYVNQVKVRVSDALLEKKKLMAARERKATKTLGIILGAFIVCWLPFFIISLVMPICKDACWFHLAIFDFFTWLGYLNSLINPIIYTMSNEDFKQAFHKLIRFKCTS

[3] = biological target: T2, Alpha-1A adrenergic receptor (Homo sapiens, UniProt P35348); experiment: Inhibition of alpha1A adrenergic receptor; method in brief: as §1
T2 sequence (P35348 whole entry): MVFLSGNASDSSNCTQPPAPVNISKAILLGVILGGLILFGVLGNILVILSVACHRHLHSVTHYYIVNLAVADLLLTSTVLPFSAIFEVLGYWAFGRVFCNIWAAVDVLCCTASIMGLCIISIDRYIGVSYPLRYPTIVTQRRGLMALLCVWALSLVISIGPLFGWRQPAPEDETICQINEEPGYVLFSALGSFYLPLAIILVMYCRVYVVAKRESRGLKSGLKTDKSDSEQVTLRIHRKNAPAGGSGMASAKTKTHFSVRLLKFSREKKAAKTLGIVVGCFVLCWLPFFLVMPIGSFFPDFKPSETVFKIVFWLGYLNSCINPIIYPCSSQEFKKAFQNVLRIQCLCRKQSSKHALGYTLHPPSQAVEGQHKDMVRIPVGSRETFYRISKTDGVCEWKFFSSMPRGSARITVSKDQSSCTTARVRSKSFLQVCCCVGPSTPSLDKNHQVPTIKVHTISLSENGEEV

[4] = biological target: T3, Muscarinic acetylcholine receptor M2 (Homo sapiens, UniProt P08172); experiment: Inhibition of muscarinic M2 receptor; method in brief: as §1
T3 sequence (P08172 whole entry): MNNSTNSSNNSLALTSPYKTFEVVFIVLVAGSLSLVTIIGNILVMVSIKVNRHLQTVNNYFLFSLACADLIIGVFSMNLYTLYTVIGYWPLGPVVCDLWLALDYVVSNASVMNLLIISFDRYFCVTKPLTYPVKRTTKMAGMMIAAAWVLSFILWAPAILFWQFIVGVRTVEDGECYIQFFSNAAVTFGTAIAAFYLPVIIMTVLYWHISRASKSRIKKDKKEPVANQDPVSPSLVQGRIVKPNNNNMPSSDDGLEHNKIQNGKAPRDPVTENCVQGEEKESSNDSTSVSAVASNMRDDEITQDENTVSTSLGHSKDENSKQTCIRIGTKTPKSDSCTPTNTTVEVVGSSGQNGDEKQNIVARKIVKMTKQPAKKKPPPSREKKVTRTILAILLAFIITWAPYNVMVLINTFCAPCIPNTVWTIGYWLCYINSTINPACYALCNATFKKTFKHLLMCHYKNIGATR

[5] = biological target: T4, Alpha-2B adrenergic receptor (Homo sapiens, UniProt P18089); experiment: Inhibition of alpha2B adrenergic receptor
T4 sequence (P18089 whole entry): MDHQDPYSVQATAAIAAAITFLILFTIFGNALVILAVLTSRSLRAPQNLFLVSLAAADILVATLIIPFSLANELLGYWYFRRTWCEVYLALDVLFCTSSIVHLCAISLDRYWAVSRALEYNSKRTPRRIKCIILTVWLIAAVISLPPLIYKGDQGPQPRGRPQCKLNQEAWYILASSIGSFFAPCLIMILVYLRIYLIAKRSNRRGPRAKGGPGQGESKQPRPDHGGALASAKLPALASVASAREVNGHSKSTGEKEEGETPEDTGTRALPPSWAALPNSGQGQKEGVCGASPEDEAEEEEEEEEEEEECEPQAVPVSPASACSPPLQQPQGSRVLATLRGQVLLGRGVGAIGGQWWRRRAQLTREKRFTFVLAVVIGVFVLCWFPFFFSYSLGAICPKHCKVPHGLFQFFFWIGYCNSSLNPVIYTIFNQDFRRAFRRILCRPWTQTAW
Method in brief: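 Binding assay from a broad screen, with a reference compound tested concurrently. Specific binding was total minus nonspecific binding (excess unlabelled ligand). IC50 and Hill coefficient came from non-linear regression of competition curves using mean replicate values.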

[6] = Volume of distribution at steady state in Sprague-Dawley rat at 3 mg/kg, iv; assay type: ADME, organism-based; parameters: dose 3 mg/kg, route intravenous; details: in vivo, read-out: Vdss
Method in brief: (§2)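 Male Sprague-Dawley rats dosed intravenously (3 mg/kg) and orally (10 mg/kg). PK parameters came from non-compartmental analysis of plasma concentration vs time curves.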

[7] = Oral bioavailability in Sprague-Dawley rat at 10 mg/kg; assay type: ADME, organism-based; details: in vivo; method in brief: as §2

Cytochrome P450 2D6, sequence (P10635 whole entry): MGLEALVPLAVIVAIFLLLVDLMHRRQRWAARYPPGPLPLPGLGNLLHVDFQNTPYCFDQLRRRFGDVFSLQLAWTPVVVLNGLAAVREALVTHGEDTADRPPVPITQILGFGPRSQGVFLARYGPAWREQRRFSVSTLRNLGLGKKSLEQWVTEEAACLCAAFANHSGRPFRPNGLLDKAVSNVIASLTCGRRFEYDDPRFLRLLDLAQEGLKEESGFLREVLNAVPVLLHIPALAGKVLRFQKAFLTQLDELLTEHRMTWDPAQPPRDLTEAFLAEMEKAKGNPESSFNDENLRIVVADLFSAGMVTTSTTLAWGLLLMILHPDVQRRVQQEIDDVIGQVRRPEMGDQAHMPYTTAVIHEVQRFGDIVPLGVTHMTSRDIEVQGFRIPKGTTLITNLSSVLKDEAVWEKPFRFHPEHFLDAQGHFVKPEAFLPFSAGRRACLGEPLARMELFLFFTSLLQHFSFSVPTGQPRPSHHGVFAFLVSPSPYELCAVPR

- IC50 (Cytochrome P450 2D6): 750 nM
- IC50 [1]: 1800 nM
- IC50 [2]: 2200 nM
- IC50 [3]: 1900 nM
- IC50 [4]: 3600 nM
- IC50 [5]: 32000 nM
- Vd [6]: 330 L/kg
- bioavailability [7]: 91%
SMILES: N=C(Nc1ccc2c(c1)CCN2C1CCNCC1)c1cccs1
